High-throughput results (PubChem BioAssay)
Mdm2 ligase inh: inhibitors of human Mdm2 E3 ubiquitin ligase; cell-based MDM2 ubiquitination luciferase reporter, 2 h; 0 = plate control, 100 = twice control, blank-subtracted; signal enhancement, % at 5 µM; actives 0.11% (n = 210,000); AID 1230;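 active means signal enhancement of 30% or more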;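 further: luminescence tracks abundance of the self-degrading MDM2-luciferase fusion protein; higher signal means inhibition of MDM2 E3 ligase activity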
Target sequence (Q00987 whole entry, looked up, the tested form may be a part): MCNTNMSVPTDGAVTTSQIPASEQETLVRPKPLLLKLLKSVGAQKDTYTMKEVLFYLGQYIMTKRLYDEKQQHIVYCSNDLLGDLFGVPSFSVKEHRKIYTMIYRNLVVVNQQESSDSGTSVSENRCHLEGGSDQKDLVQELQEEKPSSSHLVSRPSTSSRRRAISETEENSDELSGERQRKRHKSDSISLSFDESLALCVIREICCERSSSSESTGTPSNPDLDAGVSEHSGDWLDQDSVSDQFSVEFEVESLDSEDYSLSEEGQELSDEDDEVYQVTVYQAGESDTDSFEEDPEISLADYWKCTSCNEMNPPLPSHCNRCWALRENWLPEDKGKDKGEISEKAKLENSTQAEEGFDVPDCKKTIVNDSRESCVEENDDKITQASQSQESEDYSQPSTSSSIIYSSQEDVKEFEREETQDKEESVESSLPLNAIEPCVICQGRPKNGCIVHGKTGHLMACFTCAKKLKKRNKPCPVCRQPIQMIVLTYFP
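test system = mammalian cells stably expressing self-ubiquitinating, self-degrading MDM2 E3–luciferase fusion | quantity = 2000 cells/well | incubation = cell settling 4 h, compound treatment 2 h, both 37 °C | signal = luminescence with SteadyLite reagent, 15 min at room temperature | evaluation = % enhancement relative to plate controls after blank subtraction | benchmarks = plate controls and plate blanks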
Lmaj promast: inhibitors of Leishmania major promastigote growth; Leishmania major promastigotes, resazurin fluorescence viability; inhibition, % at 10 µM; actives 9% (n = 200,000); in the data active means inhibition above about 50%;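 further: promastigotes grown with compound for 44 hours at 28 °C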
S1P4 antag: antagonists of human S1P4 receptor; O95977; S1P4-expressing cells, antagonist mode, reporter read-out; inhibition, % at 4.98 µM; actives 0.26% (n = 220,000); AID 1510; in the data active means inhibition above about 29%
S1P3 antag: antagonists of human S1P3 receptor; actives 0.27% (n = 170,000); inhibition, % at 4.98 µM; CHO S1P3 NFAT-BLA reporter, FRET fluorescence, antagonist mode; Q99500;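 active means inhibition above the plate cutoff, the mean inhibition of test wells on that plate plus 3 SD, cut at about 28% in these data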;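 further: cells challenged with S1P at its EC80 of 0.8 µM; blue over green emission ratio from cleaved BLA substrate after 4 h stimulation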
S1P4 ag: agonists of human S1P4 receptor. AID 1509. activation, % at 4.98 µM. S1P4-expressing cell line, agonist reporter assay. actives 0.35% (n = 220,000). O95977; in the data active means activation above about 11%
A number is an active result; 0 = inactive; - = no result given. The full list was thinned out, with hits kept by preference.

SMILES | Mdm2 ligase inh | Lmaj promast | S1P4 antag | S1P3 antag | S1P4 ag
CCOC(=O)c1c(CSC(=N)N)n(-c2ccccc2)c2cc(Br)c(OC(C)=O)cc12 | 0 | - | 0 | 0 | 0
O=C(Nc1nc(-c2ccccc2)cs1)C1CCCCN1S(=O)(=O)c1ccccc1 (stereo unspecified) | 0 | 93 | 0 | 98 | 0
CCC(C)NC(=O)COC(=O)c1ccc(Cl)cc1O (stereo unspecified) | 0 | 0 | 0 | 0 | 0
O=C1COc2ccc(C(=O)COC(=O)CNC(=O)C3CCCCC3)cc2N1 | 0 | 0 | 0 | 0 | 0
O=C(CSc1ncccc1-c1nc2ccccc2[nH]1)N1CCN(c2ccccc2F)CC1 | 0 | 0 | 0 | 0 | 0
Cc1ccc(-c2cc(-c3ccc(C)o3)nc(N)c2C#N)cc1 | 0 | 0 | 0 | 0 | 0
Cc1cc(=O)[nH]c(SCc2nc3ccc([N+](=O)[O-])cc3[nH]2)n1 | 0 | 55.3 | 0 | 0 | 0
CCCSc1nc(N)nc(-c2cccs2)c1C#N | 0 | 0 | 0 | - | 0
COc1ccc(C)cc1NC(=O)CN1CCN(C/C=C/c2ccccc2)CC1 | 0 | 86.2 | 0 | - | 0
Cc1ccsc1C(=O)N1CCCC(CCC(=O)N2CCN(c3ccccn3)CC2)C1 (stereo unspecified) | 0 | 0 | 0 | 0 | 0
CCCc1nc2ccc(NC(C)=O)cc2c(=O)n1Cc1ccc(Cl)cc1 | 0 | 83 | 0 | 0 | 0
Fc1ccccc1Cc1noc(CN2CCN(Cc3ccc4c(c3)OCO4)CC2)n1 | 0 | 83.9 | 0 | 0 | 0
O=C(COc1ccccc1-c1ccccc1)NNC(=O)NC1CCCCC1 | - | 0 | 0 | 0 | 0
CS(=O)(=O)Nc1ccc(C(=O)NCCSC2CCCCC2)cc1 | 0 | 0 | 0 | - | 0
CCOCCCNc1nc(=S)[nH]c2cc(OC)c(OC)cc12 | 0 | 67 | 0 | 0 | 0
Nc1ccc(Nc2nc(-c3ccncc3)cs2)cc1 | - | 81 | 0 | - | 0
C=CCOC(=O)C1=C(C)NC(SCC(N)=O)=C(C#N)C1c1ccc(C)cc1 (stereo unspecified) | 0 | - | 0 | 0 | 0
CCCCOc1ccc(CC2CCC(=O)NC2=O)cc1 (stereo unspecified) | 0 | 0 | 0 | 0 | 0
Cn1c(Cc2cccs2)nnc1SC/C=C/c1ccccc1 | 0 | 0 | 0 | 0 | 0
CCOc1ccccc1N1CCN(C2=C(NS(=O)(=O)c3cccs3)C(=O)c3ccccc3C2=O)CC1 | 0 | 99 | 0 | - | 0
O=C(Nc1ccccc1)C1=C[C@@H](C2CC2)C[C@@H](OCc2ccc(CO)cc2)O1 | - | 0 | 0 | 0 | 0
COc1ccc2c(CC(=O)Nc3cccc(S(=O)(=O)N4CCOCC4)c3)coc2c1 | 0 | 0 | 0 | 0 | 0
CCOC(=O)C1(CCc2ccccc2)CCN(Cc2ccccn2)CC1 | 0 | 0 | 0 | 0 | 0
CCc1ccccc1OCC(=O)Nc1nc(-c2cccnc2)cs1 | 0 | 81 | 0 | 0 | 0
Cc1cc(C)c2c3c(cn2n1)c(=O)n(C)c(=O)n3C | - | 0 | 0 | - | 0
SMILES | Mdm2 ligase inh | Lmaj promast | S1P4 antag | S1P3 antag | S1P4 ag
CC(C)N1CCN(Cc2cccc(-n3cccn3)c2)CC1CCO (stereo unspecified) | 0 | 0 | 0 | 0 | 0
O=C(CN1CCC(NC(=O)c2ccccc2F)CC1)Nc1ccc2c(c1)OCO2 | 0 | 0 | 0 | 0 | 0
O=C(NNc1c2ccccc2nc2ccccc12)c1ccc(O)cc1 | 0 | 70.8 | 0 | 0 | 0
Fc1cccc(CN2CCN(Cc3nc(CCc4ccccc4)no3)CC2)c1 | 0 | 79.1 | 0 | 0 | 0
CSc1nc(-c2ccccc2)nc(NC(C)=O)c1C(C)=O | 0 | 0 | 0 | 0 | 0
COc1ccc(CCN2CC(C#N)=C3c4cc(OC)c(OC)cc4CCN3C2)cc1OC | 0 | 94.8 | 0 | 0 | 0
O=C1CCC/C(=N/Nc2ccc(Cl)cc2)C1 | 0 | 99 | 0 | 0 | 0
Cc1cc(C)c(CN2CCC(CO)(CCOc3ccccc3)CC2)cc1C | 0 | 60 | 0 | 0 | 0
COc1cc(NC(=S)N2CCN(c3ccccn3)CC2)cc(OC)c1 | 0 | 0 | 0 | 0 | 0
O=C(c1ccccc1)c1coc2c1C(=O)c1ccccc1C2=O | 0 | 0 | 0 | 0 | 0
CCOC(=O)C1(CCOc2ccccc2)CCN(Cc2cc(OC)c3c(c2)OCO3)CC1 | 0 | 84 | 0 | 0 | 0
COc1ccccc1CN1C[C@@H]2C[C@@H](c3ccc4nsnc4c3)N3CCC[C@@]23C1=O | 0 | 67 | 0 | 0 | 0
COc1ccc(C2C=C(c3ccc(C)c(C)c3)Nc3ncnn32)c(OC)c1OC (stereo unspecified) | 0 | 80 | 0 | 0 | 0
Cc1cc(=O)[nH]c(S/C=C/c2ccccc2)n1 | 0 | 0 | 0 | 0 | 0
S=C(NCC1CCCO1)Nc1ccc(Cl)c(Cl)c1 (stereo unspecified) | 0 | 0 | 0 | 0 | 0
CCn1nnc2cc(C(=O)O)ccc21 | 0 | - | 0 | 0 | 0
Nc1cccc2c1C(=O)N(c1ccccc1)C2=O | - | - | - | 93 | -
O=C(N/N=C/c1ccc2c(c1)OCO2)c1ccc2ccccc2n1 | 0 | 78 | 0 | 0 | 0
Cc1ccc2nc(C)c(C(=O)N/N=C/c3ccco3)cc2c1 | 0 | 0 | 0 | 0 | 0
COc1cc(C)c(C)cc1S(=O)(=O)N1CCCCC1c1cccnc1 (stereo unspecified) | 0 | 92 | 0 | 0 | 0
O=C(Nc1nccs1)c1cccc(NC(=O)c2ccco2)c1 | 0 | 97.3 | 0 | - | 0
O=C(Nc1ccc(N2CCCCCC2)cc1)c1ccccc1Cl | 0 | 57 | 0 | 0 | 0
CSc1cccc(NC(=S)N(Cc2ccccc2)Cc2cccnc2)c1 | 0 | 96 | 0 | 0 | 0
COc1ccccc1CNC(=O)C1CCN(S(=O)(=O)c2c(C)noc2C)CC1 | 0 | 100 | 0 | - | 0
O=C(NCCc1ccccc1)c1cc(=O)[nH]c2ccccc12 | 0 | 0 | 0 | 0 | 0
SMILES | Mdm2 ligase inh | Lmaj promast | S1P4 antag | S1P3 antag | S1P4 ag
CC(NC(=O)COc1ccccc1F)C1CC2CCC1C2 (stereo unspecified) | 0 | 0 | 0 | 0 | 0
O=C(CP(=O)(c1ccccc1)c1ccccc1)N/N=C/c1cc(Br)cc(Br)c1O | 0 | 0 | 0 | 0 | 0
Brc1ccc(N=C(c2ccccc2)c2ccncc2)cc1 | 0 | 0 | 0 | 0 | 0
CCN(CC)CC#CCC(O)(c1ccccc1)c1ccc(Br)cc1 (stereo unspecified) | 0 | 0 | 0 | 0 | 0
COc1cccc(/C=C2\C(=O)N(c3cccc(C)c3)C(=O)c3ccccc32)c1 | 0 | 73 | 0 | 0 | 0
O=C(NCCOc1ccccc1F)c1ccccc1SCc1ccc(F)cc1 | 0 | 54 | 0 | 0 | 0
